We go through 16 molecules from ChEMBL document CHEMBL4385635, “Styryl quinazolinones and its ethynyl derivatives induce myeloid differentiation” (Bioorg Med Chem Lett, 2019).

Structures are written as SMILES. Activity calls are given as the source filed them. The rule behind the calls is not given here. Some results are limits rather than exact numbers.

The target in test [1] is Tubulin (Bos taurus, UniProt Q6B856+Q862L2+Q862F3). The experiment in a line: Inhibition of bovine brain tubulin polymerization.
Test [2] has as its system HL-60. Briefly: Induction of apoptosis in human HL60 cells at 10 uM after 7 days. In kind it is functional. An outline of the steps:
(§1)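 Apoptosis in compound-treated HL-60 cells was scored semi-quantitatively (− to +++), alongside the differentiation read-outs, against a 0.1% DMSO vehicle control.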

Test [3] has as its system HL-60. Briefly: Cytotoxicity against human HL60 cells assessed as reduction in cell viability at 3 uM. The test is classed as functional, cell-based.
In test [4] the test system is HL-60. Briefly: Cytotoxicity against human HL60 cells assessed as reduction in cell viability at >3 uM. In kind it is functional, cell-based.
The subject of test [5] is HL-60. The experiment in a line: Induction of differentiation of human HL60 cells assessed as morphological changes at 3 uM after 7 days. In kind it is functional, cell-based. In a few lines: (§2)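 HL-60 cells were treated with compound, with 0.1% DMSO as vehicle control. Differentiation was judged by Wright-Giemsa morphology and NBT reduction, each scored semi-quantitatively from − through ± to +++.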

Test [6] has as its system HL-60. The experiment in a line: Induction of differentiation of human HL60 cells assessed as increase in CEBPE mRNA expression at by QT-PCR analysis. The test is classed as functional, cell-based. An outline of the steps: (§3)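 HL-60 cells were treated with compound over a time course. CEBPA or CEBPE mRNA levels were measured and expressed as fold increase relative to the DMSO vehicle.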

The subject of test [7] is HL-60. The experiment in a line: Induction of differentiation of human HL60 cells assessed as morphological changes at 10 uM after 7 days by Wright-Giemsa staining based assay. The test is classed as functional. An outline of the steps: (§4)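 HL-60 cells were screened for differentiation by Wright-Giemsa morphology and NBT reduction, and apoptosis was scored alongside. Controls were 0.1% DMSO as vehicle and ATRA at 1 μM as positive. Each result was graded on a semiquantitative scale (−, ±, + to +++).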

The test system of test [8] is HL-60. The experiment in a line: Induction of differentiation of human HL60 cells assessed as increase in CEBPA mRNA expression at by QT-PCR analysis. The test is classed as functional, cell-based. An outline of the steps: (§5)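 HL-60 cells were treated and CEBPA and CEBPE mRNA levels were measured by quantitative RT-PCR. Results are expressed as fold increase relative to DMSO-treated cells.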

Test [9] concerns HL-60. Briefly: Induction of differentiation of human HL60 cells assessed as morphological changes at 10 uM after 7 days. In kind it is functional. In a few lines: as §4
In test [10] the test system is HL-60. Briefly: Induction of differentiation of human HL60 cells assessed as morphological changes at 10 uM after 7 days by NBT reduction assay. The test is classed as functional. An outline of the steps:
as §4

Test [11] deals with HL-60. Briefly: Induction of differentiation of human HL60 cells assessed as increase in CD11b positive cells after 7 days by flow cytometric analysis relative to control. The test is classed as functional, cell-based. In a few lines:
(§6)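 HL-60 cells were exposed to compound for 7 days, then stained with APC-conjugated anti-human/mouse CD11b antibody, with rat IgG2b as isotype control. CD11b-positive cells were measured by flow cytometry and reported as percent increase relative to the DMSO vehicle.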
For orientation: A flow cytometer gives signals particle by particle.

In test [12] the test system is HL-60. Briefly: Induction of differentiation of human HL60 cells assessed as increase in CEBPA mRNA expression at 3 uM by QT-PCR analysis. The test is classed as functional. In a few lines:
as §5

The subject of test [13] is HL-60. The experiment in a line: Induction of apoptosis in human HL60 cells at 3 uM after 7 days. In kind it is functional. An outline of the steps: as §4
Test [14] has as its system HL-60. Briefly: Induction of differentiation of human HL60 cells assessed as morphological changes at 3 uM after 7 days by NBT reduction assay. In kind it is functional. In a few lines: as §4
The subject of test [15] is HL-60. Briefly: Induction of differentiation of human HL60 cells assessed as increase in CEBPE mRNA expression at 3 uM by QT-PCR analysis. The test is classed as functional. In a few lines:
as §5

Test [16] deals with HL-60. Briefly: Induction of differentiation of human HL60 cells assessed as increase in CD11b positive cells at 3 uM after 7 days by flow cytometric analysis (reference value: 3.94%). The test is classed as functional.
Test [17] relates to HL-60. Briefly: Induction of differentiation of human HL60 cells assessed as increase in CD11b positive cells at 5 uM after 7 days by flow cytometric analysis (reference value: 3.94%). In kind it is functional.
The test system of test [18] is HL-60. The experiment in a line: Induction of differentiation of human HL60 cells assessed as morphological changes at 3 uM after 7 days by Wright-Giemsa staining based assay. In kind it is functional. An outline of the steps:
as §4

Test [19] concerns HL-60. Briefly: Induction of differentiation of human HL60 cells assessed as morphological changes at 1 uM after 7 days. In kind it is functional, cell-based. In a few lines:
as §2

The subject of test [20] is HL-60. Briefly: Cytotoxicity against human HL60 cells assessed as reduction in cell viability at 1 uM. The test is classed as functional, cell-based.
Test [21] has as its system HL-60. The experiment in a line: Induction of differentiation of human HL60 cells assessed as increase in CEBPA mRNA expression at 1 uM by QT-PCR analysis. The test is classed as functional. An outline of the steps: as §3
Test [22] deals with HL-60. The experiment in a line: Induction of differentiation of human HL60 cells assessed as morphological changes at 1 uM after 7 days by NBT reduction assay. The test is classed as functional. In a few lines: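 In compound-treated HL-60 cells, differentiation was read as NBT reduction. Scoring was semi-quantitative (−, ±, + to +++) against a 0.1% DMSO vehicle control.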

The test system of test [23] is HL-60. Briefly: Induction of apoptosis in human HL60 cells at 1 uM after 7 days. In kind it is functional. In a few lines:
as §1

Test [24] deals with HL-60. Briefly: Induction of differentiation of human HL60 cells assessed as increase in CD11b positive cells at 1 uM after 7 days by flow cytometric analysis (reference value: 3.94%). The test is classed as functional. In a few lines: as §6
In test [25] the test system is HL-60. Briefly: Induction of differentiation of human HL60 cells assessed as morphological changes at 1 uM after 7 days by Wright-Giemsa staining based assay. In kind it is functional. An outline of the steps:
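Compound-treated HL-60 cells were stained with Wright-Giemsa and examined for granulocytic morphology. Scoring was semi-quantitative (− to +++) against a 0.1% DMSO vehicle control.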

The test system of test [26] is HL-60. The experiment in a line: Induction of differentiation of human HL60 cells assessed as increase in CEBPE mRNA expression at 10 uM by QT-PCR analysis. In kind it is functional. In a few lines:
as §5

The test system of test [27] is HL-60. The experiment in a line: Induction of differentiation of human HL60 cells assessed as increase in CEBPA mRNA expression at 10 uM by QT-PCR analysis. The test is classed as functional. In a few lines: as §5
For test [28], the system named is HL-60. Briefly: Induction of differentiation of human HL60 cells assessed as increase in CD11b positive cells at 10 uM after 7 days by flow cytometric analysis (reference value: 3.94%). The test is classed as functional.
The test system of test [29] is L1210. The experiment in a line: Cytotoxicity against mouse L1210 cells assessed as reduction in cell viability after 48 hrs by trypan blue staining-based hemocytometric analysis. The test is classed as functional. The settings on record: L1210, 48 h.
Test [30] concerns HL-60. The experiment in a line: Induction of differentiation of human HL60 cells assessed as increase in CEBPA mRNA expression at 7 uM by QT-PCR analysis. In kind it is functional. In a few lines:
as §5

Test [31] has as its system HL-60. The experiment in a line: Induction of differentiation of human HL60 cells assessed as increase in CEBPE mRNA expression at 7 uM by QT-PCR analysis. The test is classed as functional. An outline of the steps: as §5
Test [32] deals with HL-60. The experiment in a line: Induction of differentiation of human HL60 cells assessed as increase in CD11b positive cells at 7 uM after 7 days by flow cytometric analysis (reference value: 3.94%). The test is classed as functional.

For orientation: IC50 means the concentration that inhibits the measured activity by half.

For the molecule `Oc1nc(/C=C/c2ccccc2)nc2ccc(Cl)cc12`, the IC50 in [1] amounted to 2.5 µM.
`O=c1c2sccc2nc(/C=C/c2ccc([N+](=O)[O-])o2)n1-c1ccc(Cl)cc1`: in [2], the Activity is on record as 5 - 30%. Moreover, the result in [3] and in test [4] was Active. For the same molecule, the outcome in test [5] was inactive.
Consider `Cc1cc(C#Cc2ccc(C(C)(C)C)cc2)ccc1-n1c(/C=C/c2ccc([N+](=O)[O-])o2)nc2ccccc2c1=O`, for which the result in test [6], in test [8] and in [11] was inactive. In addition, the Activity in test [7], in [2], in test [9] and in test [10] was 5 - 30% throughout.
As to `O=c1c2cc(F)ccc2nc(/C=C/c2ccc([N+](=O)[O-])o2)n1-c1ccccc1`, the figures for the “fold change (FC)” value in test [12] and in test [15] were 2.5 and 10.3, respectively. Moreover, the Activity in [13] was 30 - 60%; in [14] it was 30 - 60%; in test [8] (TDE = time-dependent effect), “Tde”; in test [16], 42.2%; in test [17], 68.6%; in [18], 30 - 60%.
Take `O=c1c2sccc2nc(/C=C/c2ccc([N+](=O)[O-])o2)n1-c1cccc(Cl)c1`: the Activity in [2] was 5 - 30%. In addition, the outcome in test [3] and in [4] was Active. In addition, the outcome in [5] was inactive.
On to `O=c1c2sccc2nc(/C=C/c2ccc([N+](=O)[O-])o2)n1-c1ccccc1Cl`, for which the result in [19] and in test [11] was inactive. Moreover, the Activity in test [2] and in test [10] was 5 - 30% throughout. Also, the result in test [8], in test [20] and in [4] was Active.
As for `COc1cc(/C=C/c2nc3ccccc3c(=O)n2-c2c(Cl)cccc2Cl)ccc1O`, in test [2], the Activity is 5 - 30%.
With `CC1=C(/C=C/C(C)=C/C=C/C(C)=C/C(=O)O)C(C)(C)CCC1` [TRETINOIN], the “fold change (FC)” value in test [21] is on record as 3. For the same molecule, the Activity entry was “Tde” in [8] (TDE = time-dependent effect); >60% in test [22]; >60% in test [23]; 96.4% in test [24]; >60% in test [25].
Consider `Cc1ccc(-n2c(/C=C/c3ccc([N+](=O)[O-])o3)nc3ccsc3c2=O)cc1`, for which, in test [2], the Activity was 5 - 30%. Further, the result in test [4] was Active.
Consider `C#Cc1ccc(-n2c(/C=C/c3ccc(O)cc3)nc3ccccc3c2=O)cc1`, for which the Activity in [7], in test [2], in [9] and in test [10] was 5 - 30% throughout.
`COc1ccccc1-n1c(/C=C/c2ccc(O)c(O)c2)nc2ccccc2c1=O`: the Activity in test [7] is 5 - 30%; in [2] it was 5 - 30%; in test [8] (TDE = time-dependent effect) it was “Tde”; in [10], 5 - 30%; in test [28], 25.9 - 51.2%. In addition, the “fold change (FC)” value turned out to be 2.1 in test [26] and 1.5 in test [27].
Consider `Cc1cc(-n2c(/C=C/c3ccccc3)nc3ccc(Cl)cc3c2=O)n(-c2ccccc2)n1`, for which, in test [29], the IC50 turned out to be 15 µM.
Take `COc1ccccc1-n1c(/C=C/c2ccc([N+](=O)[O-])o2)nc2ccc(F)cc2c1=O`: the Activity in test [7] was 30 - 60%; in test [13] it was 30 - 60%; in test [14], 5 - 30%; in test [32], 89%; in test [2], >60%; in [8] (TDE = time-dependent effect), “Tde”. Besides, the Activity is given as 30 - 60% in [10], 5 - 30% in test [18] and 94.2% in test [28]. Also, the “fold change (FC)” value amounted to 1.6 in test [30] and 2.6 in [31].
`O=c1[nH]c(/C=C/c2ccc([N+](=O)[O-])o2)nc2ccsc12`: the Activity in [2] and in [10] was 5 - 30% each time. The outcome in test [8], in [3] and in [4] was Active. Moreover, the outcome in test [11] and in test [5] was inactive.
On to `O=c1c2ccccc2nc(/C=C/c2ccc([N+](=O)[O-])o2)n1-c1ccccc1F`, for which the Activity is 30 - 60% in test [7]; >60% in test [2]; “Tde” in [8] (TDE = time-dependent effect); 30 - 60% in test [10]; 59% in [28]. Further, the “fold change (FC)” value in test [26] is on record as 6; in test [27], 1.8.
In the case of `O=C(O)c1cccc(-n2c(/C=C/c3ccc([N+](=O)[O-])o3)nc3ccccc3c2=O)c1`, the Activity in test [7] and in test [10] was 5 - 30% in each case.
